# According to ChEMBL document CHEMBL5376013, “Design, synthesis and biological evaluation of novel morpholinopyrimidine-5-carbonitrile derivatives as dual PI3K/mTOR inhibitors” (RSC Med Chem, 2024):
# What was measured:
# Type in all cases: functional
# Conditions in all cases: read-out: GI
# LOX IMVI = experiment: Antitumor activity against human LOX IMVI cells assessed as growth inhibition at 10 uM relative to control
# How it was run: (§1)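 After drug addition, plates were incubated 48 h at 37 °C under 5% CO2. Adherent cells were fixed with cold TCA (10% final, 60 min, 4 °C) and suspension cells with 16% final TCA. Staining used 0.4% SRB in 1% acetic acid, solubilized in 10 mM trizma, read at A515. Percent growth was calculated from time-zero, control and treated absorbances.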
# NCI-H226 = experiment: Antitumor activity against human NCI-H226 cells assessed as growth inhibition at 10 uM relative to control; how it was run: as §1
# TK-10 = experiment: Antitumor activity against human TK-10 cells assessed as growth inhibition at 10 uM relative to control
# How it was run: (§2)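 Drug exposure 48 h at 37 °C, 5% CO2. Adherent cells fixed with cold TCA (10% final), suspension cells with TCA (16% final). Stained with 0.4% SRB in 1% acetic acid, dissolved in 10 mM Tris, A515. Growth relative to time-zero and untreated control.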
# SK-MEL-5 = experiment: Antitumor activity against human SK-MEL-5 cells assessed as growth inhibition at 10 uM relative to control; how it was run: as §2
# SNB-19 = experiment: Antitumor activity against human SNB-19 cells assessed as growth inhibition at 10 uM relative to control; how it was run: as §2
# COLO 205 = experiment: Antitumor activity against human COLO 205 cells assessed as growth inhibition at 10 uM relative to control; how it was run: as §1
# OVCAR-4 = experiment: Antitumor activity against human OVCAR-4 cells assessed as growth inhibition at 10 uM relative to control; how it was run: as §1
# RXF 393 = experiment: Antitumor activity against human RXF 393 cells assessed as growth inhibition at 10 uM relative to control; how it was run: as §1
# DU-145 = experiment: Antitumor activity against human DU-145 cells assessed as growth inhibition at 10 uM relative to control; how it was run: as §1
# OVCAR-8 = experiment: Antitumor activity against human OVCAR-8 cells assessed as growth inhibition at 10 uM relative to control; how it was run: as §1
# EKVX = experiment: Antitumor activity against human EKVX cells assessed as growth inhibition at 10 uM relative to control; how it was run: as §1
# MDA-MB-435 = experiment: Antitumor activity against human MDA-MB-435 cells assessed as growth inhibition at 10 uM relative to control; how it was run: as §1
# NCI-H322M = experiment: Antitumor activity against human NCI-H322M cells assessed as growth inhibition at 10 uM relative to control; how it was run: as §1
# OVCAR-3 = experiment: Antitumor activity against human OVCAR-3 cells assessed as growth inhibition at 10 uM relative to control; how it was run: as §1
# SF-539 = experiment: Antitumor activity against human SF-539 cells assessed as growth inhibition at 10 uM relative to control; how it was run: as §1
# CAKI-1 = experiment: Antitumor activity against human CAKI-1 cells assessed as growth inhibition at 10 uM relative to control; how it was run: as §1
# NCI-H522 = experiment: Antitumor activity against human NCI-H522 cells assessed as growth inhibition at 10 uM relative to control; how it was run: as §1
# U-251 = experiment: Antitumor activity against human U-251 cells assessed as growth inhibition at 10 uM relative to control; how it was run: as §2
# SK-OV-3 = experiment: Antitumor activity against human SK-OV-3 cells assessed as growth inhibition at 10 uM relative to control; how it was run: as §2
# HCC 2998 = experiment: Antitumor activity against human HCC 2998 cells assessed as growth inhibition at 10 uM relative to control; how it was run: as §1
# HOP-62 = experiment: Antitumor activity against human HOP-62 cells assessed as growth inhibition at 10 uM relative to control; how it was run: as §1
# SF-268 = experiment: Antitumor activity against human SF-268 cells assessed as growth inhibition at 10 uM relative to control; how it was run: as §1
# Hs-578T = experiment: Antitumor activity against human Hs-578T cells assessed as growth inhibition at 10 uM relative to control; how it was run: as §1
# OVCAR-5 = experiment: Antitumor activity against human OVCAR-5 cells assessed as growth inhibition at 10 uM relative to control; how it was run: as §1
# 786-0 = experiment: Antitumor activity against human 786-0 cells assessed as growth inhibition at 10 uM relative to control; how it was run: as §1
# NCI-H23 = experiment: Antitumor activity against human NCI-H23 cells assessed as growth inhibition at 10 uM relative to control; how it was run: as §1
# IGROV-1 = experiment: Antitumor activity against human IGROV-1 cells assessed as growth inhibition at 10 uM relative to control; how it was run: as §1
# HCT-116 = experiment: Antitumor activity against human HCT-116 cells assessed as growth inhibition at 10 uM relative to control; how it was run: as §1
# K562 = experiment: Antitumor activity against human K562 cells assessed as growth inhibition at 10 uM relative to control; how it was run: as §1
# SK-MEL-2 = experiment: Antitumor activity against human SK-MEL-2 cells assessed as growth inhibition at 10 uM relative to control; how it was run: as §1
# UACC-257 = experiment: Antitumor activity against human UACC-257 cells assessed as growth inhibition at 10 uM relative to control; how it was run: as §2
# MDA-MB-231 = experiment: Antitumor activity against human MDA-MB-231 cells assessed as growth inhibition at 10 uM relative to control; how it was run: as §1
# MCF7 = experiment: Antitumor activity against human MCF7 cells assessed as growth inhibition at 10 uM relative to control; how it was run: as §1
# UO-31 = experiment: Antitumor activity against human UO-31 cells assessed as growth inhibition at 10 uM relative to control; how it was run: as §2
# HCT-15 = experiment: Antitumor activity against human HCT-15 cells assessed as growth inhibition at 10 uM relative to control; how it was run: as §1
# M14 = experiment: Antitumor activity against human M14 cells assessed as growth inhibition at 10 uM relative to control; how it was run: as §1
# A549 = experiment: Antitumor activity against human A549 cells assessed as growth inhibition at 10 uM relative to control; how it was run: as §1
# MOLT-4 = experiment: Antitumor activity against human MOLT-4 cells assessed as growth inhibition at 10 uM relative to control; how it was run: as §1
# SR = experiment: Antitumor activity against human SR cells assessed as growth inhibition at 10 uM relative to control; how it was run: as §2
# A498 = experiment: Antitumor activity against human A498 cells assessed as growth inhibition at 10 uM relative to control; how it was run: as §1
# SF-295 = experiment: Antitumor activity against human SF-295 cells assessed as growth inhibition at 10 uM relative to control; how it was run: as §1
# HOP-92 = experiment: Antitumor activity against human HOP-92 cells assessed as growth inhibition at 10 uM relative to control; how it was run: as §1
# BT-549 = experiment: Antitumor activity against human BT-549 cells assessed as growth inhibition at 10 uM relative to control; how it was run: as §1
# PC-3 = experiment: Antitumor activity against human PC-3 cells assessed as growth inhibition at 10 uM relative to control; how it was run: as §1
# SNB-75 = experiment: Antitumor activity against human SNB-75 cells assessed as growth inhibition at 10 uM relative to control; how it was run: as §2
# HL-60 = experiment: Antitumor activity against human HL-60 cells assessed as growth inhibition at 10 uM relative to control; how it was run: as §1
compound,measurement,setting,value
N#Cc1c(-c2ccc(Cl)cc2)nc(N/N=C/c2cccc(O)c2)nc1N1CCOCC1,inhibition of growth at 10 µM,LOX IMVI,38.2%
same,inhibition of growth at 10 µM,NCI-H226,36.7%
same,inhibition of growth at 10 µM,TK-10,21%
same,inhibition of growth at 10 µM,SK-MEL-5,23.5%
same,inhibition of growth at 10 µM,SNB-19,13.1%
same,inhibition of growth at 10 µM,COLO 205,14.8%
same,inhibition of growth at 10 µM,OVCAR-4,< 1%
same,inhibition of growth at 10 µM,RXF 393,< 1%
same,inhibition of growth at 10 µM,DU-145,36.6%
same,inhibition of growth at 10 µM,OVCAR-8,34.6%
same,inhibition of growth at 10 µM,EKVX,33.4%
same,inhibition of growth at 10 µM,MDA-MB-435,13%
same,inhibition of growth at 10 µM,NCI-H322M,13.7%
same,inhibition of growth at 10 µM,OVCAR-3,22.3%
same,inhibition of growth at 10 µM,SF-539,32.2%
same,inhibition of growth at 10 µM,CAKI-1,29.9%
same,inhibition of growth at 10 µM,NCI-H522,25.2%
same,inhibition of growth at 10 µM,U-251,14.2%
same,inhibition of growth at 10 µM,SK-OV-3,< 1%
same,inhibition of growth at 10 µM,HCC 2998,< 1%
same,inhibition of growth at 10 µM,HOP-62,21.2%
same,inhibition of growth at 10 µM,SF-268,18.1%
same,inhibition of growth at 10 µM,Hs-578T,10.6%
same,inhibition of growth at 10 µM,OVCAR-5,< 1%
same,inhibition of growth at 10 µM,786-0,35.7%
same,inhibition of growth at 10 µM,NCI-H23,< 1%
same,inhibition of growth at 10 µM,IGROV-1,35.1%
same,inhibition of growth at 10 µM,HCT-116,42.1%
same,inhibition of growth at 10 µM,K562,54.9%
same,inhibition of growth at 10 µM,SK-MEL-2,< 1%
same,inhibition of growth at 10 µM,UACC-257,< 1%
same,inhibition of growth at 10 µM,MDA-MB-231,< 1%
same,inhibition of growth at 10 µM,MCF7,< 39.9%
same,inhibition of growth at 10 µM,UO-31,64.3%
same,inhibition of growth at 10 µM,HCT-15,55.3%
same,inhibition of growth at 10 µM,M14,33.4%
same,inhibition of growth at 10 µM,A549,27.3%
same,inhibition of growth at 10 µM,MOLT-4,60.2%
same,inhibition of growth at 10 µM,SR,95.3%
same,inhibition of growth at 10 µM,A498,24.9%
same,inhibition of growth at 10 µM,SF-295,< 1%
same,inhibition of growth at 10 µM,HOP-92,36.7%
same,inhibition of growth at 10 µM,BT-549,26.9%
same,inhibition of growth at 10 µM,PC-3,36.2%
same,inhibition of growth at 10 µM,SNB-75,53.9%
same,inhibition of growth at 10 µM,HL-60,33.4%
